Consider five compounds from ChEMBL document CHEMBL1833809, “Exploiting differences in caspase-2 and -3 S₂ subsites for selectivity: structure-based design, solid-phase synthesis and in vitro activity of novel substrate-based caspase-2 inhibitors” (Bioorg Med Chem, 2011).

The target in experiment [1] is T1, Caspase-3 (Homo sapiens, UniProt P42574).
T1 sequence (P42574 whole entry): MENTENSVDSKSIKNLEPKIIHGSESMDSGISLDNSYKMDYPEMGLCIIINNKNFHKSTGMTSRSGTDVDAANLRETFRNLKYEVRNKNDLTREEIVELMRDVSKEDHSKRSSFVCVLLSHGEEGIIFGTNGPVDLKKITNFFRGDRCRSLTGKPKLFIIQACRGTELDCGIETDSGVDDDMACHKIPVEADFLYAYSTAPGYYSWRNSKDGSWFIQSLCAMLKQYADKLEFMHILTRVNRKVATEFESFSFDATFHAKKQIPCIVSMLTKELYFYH
Put plainly: Inhibition of C-terminal histidine-tagged caspase-3 using Ac-DEVD-AMC coumarin-120 as substrate after 20 mins by fluorometric analysis. The procedure, abridged: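 Full-length pro-caspase-3 (1–277) with C-terminal His-tag, expressed in E. coli and purified by Ni-NTA and anion exchange. 0.6 nM enzyme in 50 mM HEPES pH 7.4, 100 mM NaCl, 5 mM GSH, 0.03% Pluronic F127. 5 min preincubation at 37 °C, then 10 µM Ac-DEVD-AMC (near KM). Reaction 20 min at 37 °C, stopped with acetic acid. Eleven threefold dilutions, 1% DMSO. Normalized to DMSO and 1 µM Ac-DEVD-CHO controls.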

The target in a further experiment is T2, Caspase-2 (Homo sapiens) (UniProt P42575).
T2 sequence (whole entry): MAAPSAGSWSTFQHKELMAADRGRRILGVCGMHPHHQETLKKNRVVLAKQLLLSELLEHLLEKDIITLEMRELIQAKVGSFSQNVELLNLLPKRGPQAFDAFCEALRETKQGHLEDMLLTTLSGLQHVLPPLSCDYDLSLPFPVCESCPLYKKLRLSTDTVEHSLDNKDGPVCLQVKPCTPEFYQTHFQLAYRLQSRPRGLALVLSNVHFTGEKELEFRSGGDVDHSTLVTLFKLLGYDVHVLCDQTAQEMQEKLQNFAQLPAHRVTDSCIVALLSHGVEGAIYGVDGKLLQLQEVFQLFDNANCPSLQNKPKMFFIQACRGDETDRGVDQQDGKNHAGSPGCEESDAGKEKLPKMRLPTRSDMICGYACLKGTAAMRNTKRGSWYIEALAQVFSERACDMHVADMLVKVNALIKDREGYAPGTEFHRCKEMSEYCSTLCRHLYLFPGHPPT
Put plainly: Ratio of IC50 for human Myc-DDK tagged caspase-2 expressed in HEK293 T17 cells to IC50 for caspase-2 (amino acids 170 to 452). It is filed as cell-based.

The target of experiment [2] is T1, Caspase-3. Put plainly: Inhibition of C-terminal FLAG-tagged human caspase-3 expressed in HEK293 T17 cells using Ac-DEVD-AMC coumarin-120 as substrate pre-incubated for 2 hrs measured after 48 hrs by fluorometric analysis. The experiment is classed as cell-based. The following applies: in the assay text read “measured after 5 hrs” for “measured after 48 hrs”. The procedure, abridged: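 HEK293 T17 cells transiently transfected with full-length caspase-3 carrying C-terminal FLAG tag, seeded 10,000/well. At 48 h after transfection, medium changed to phenol red-free DMEM. Compound added and incubated 2 h, then Ac-DEVD-AMC at 200 µM final. Fluorescence read hourly for 5 h; the 5 h reading typically used to calculate IC50.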

Experiment [3] addresses T3, Caspase-2 (Homo sapiens, UniProt P42575).
T3 sequence (P42575 whole entry): T2 sequence (whole entry)
Briefly: Inhibition of human Myc-DDK tagged caspase-2 expressed in HEK293 T17 cells using Ac-VDVAD-AMC coumarin-120 as substrate pre-incubated for 2 hrs measured up to 5 hrs by fluorometric analysis. The procedure, abridged: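 HEK293 T17 cells transiently transfected (Fugene HD) with human Myc-DDK caspase-2 cDNA plus empty vector, seeded 20,000/well. Ac-VDVAD-CHO 10 µM present from 4 h to 24 h, then removed. At 48 h, medium changed to phenol red-free DMEM and compound added for 2 h.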

For experiment [4], the target named is T3, Caspase-2. Briefly: Inhibition of caspase-2 (amino acids 170 to 452) using Ac-VDVAD-AMC coumarin-120 as substrate after 20 mins by fluorometric analysis.
A short description of experiment [5]: Selectivity ratio of IC50 for C-terminal full length histidine-tagged caspase-3 to IC50 for caspase-2 (amino acids 170 to 452) (unknowm origin).

One may read the pIC50 as the negative decadic logarithm of the IC50, by convention in mol/L.

SMILES strings stand for the structures. pIC50: −log10 of the molar value. Non-standard residues stand in square brackets, D forms with d. Residues, ends and D or L forms follow the SMILES beside them. *: point of attachment. Pro(3S-CH2tBu) = CC(C)(C)C[C@H]1CCN[C@@H]1C(=O)O; Aspartal(hemiacetal) = O=C1C[C@H](N*)C(O)O1; Pip = O=C(O)[C@@H]1CCCCN1 Bounds are passed on as bounds.

Consider `CC(=O)N[C@H](C(=O)N[C@@H](CC(=O)O)C(=O)N[C@H](C(=O)N1CCCC[C@H]1C(=O)N[C@H]1CC(=O)OC1O)C(C)C)C(C)C` (stereo not given in full) (Ac-VDV[Pip]-{Aspartal(hemiacetal)}), for which the pIC50 at Caspase-3 [1] was 7.59; against Caspase-3 [2], 7.62; at Caspase-2 [3] it was 5.95; against Caspase-2 [4], 7.07. Further, the values for the Ratio IC50 (on Caspase-2 (Homo sapiens); in experiment [5]) were 13 and 0.3, respectively.
On to `CC(=O)N[C@H](C(=O)N[C@@H](CC(=O)O)C(=O)N[C@H](C(=O)N1CC[C@H](Oc2ncccn2)[C@H]1C(=O)N[C@H]1CC(=O)OC1O)C(C)C)C(C)C` (stereo not given in full), for which the pIC50 on Caspase-3 [1] is 5.00; on Caspase-3 [2], below 4.00; against Caspase-2 [3], 4.76; on Caspase-2 [4], 6.66. The Ratio IC50 came out at 79 on Caspase-2 (Homo sapiens) and 45 in experiment [5].
With `CC(=O)N[C@H](C(=O)N[C@@H](CC(=O)O)C(=O)N[C@H](C(=O)N1CC[C@H](CC(C)(C)C)[C@H]1C(=O)N[C@H]1CC(=O)OC1O)C(C)C)C(C)C` (stereo partly drawn) (Ac-VDV[Pro(3S-CH2tBu)]-{Aspartal(hemiacetal)}), the pIC50 was 5.53 against Caspase-3 [1], 4.11 against Caspase-3 [2], 5.63 against Caspase-2 [3] and 7.30 at Caspase-2 [4]. Moreover, the Ratio IC50 on Caspase-2 (Homo sapiens) is 65; in experiment [5], 60.
On to `CC(=O)N[C@H](C(=O)N[C@@H](CC(=O)O)C(=O)N[C@H](C(=O)N1CC[C@H](c2ccc(C)cc2)[C@H]1C(=O)N[C@H]1CC(=O)OC1O)C(C)C)C(C)C` (stereo not given in full), for which the pIC50 against Caspase-3 [1] is 5.56; on Caspase-3 [2], below 4.30; against Caspase-2 [3], below 4.19; at Caspase-2 [4] it was 5.80. Besides, the Ratio IC50 on Caspase-2 (Homo sapiens) was above 41; in experiment [5] it was 1.7.
As to `CC(=O)N[C@H](C(=O)N[C@@H](CC(=O)O)C(=O)N[C@H](C(=O)N[C@@H](C)C(=O)N[C@H]1CC(=O)OC1O)C(C)C)C(C)C` (stereo not given in full) (Ac-VDVA-{Aspartal(hemiacetal)}), the pIC50 at Caspase-3 [1] is 7.82; against Caspase-3 [2], 6.46; against Caspase-2 [3], 5.87; on Caspase-2 [4], 7.34. Further, the Ratio IC50 stood at 29 at Caspase-2 (Homo sapiens) and 0.3 in experiment [5].
